Assay [1] concerns Escherichia coli. Put plainly: Induction of outer membrane permeabilization of Escherichia coli ML-35p by nitrocefin permeation based spectrophotometric assay. Format: functional, organism-based. The procedure, abridged: (§1)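 E. coli ML-35p grown overnight in TSB at 37°C, washed three times in 10 mM phosphate/0.1 M NaCl, pH 7.4. Diluted to 10^6 CFU/ml in the same buffer with 300 μg/ml TSB. Ceragenin or melittin 0–100 μg/ml, in duplicate. Outer membrane: 30 μM nitrocefin, A486. Inner membrane: 2.5 mM ONPG, A420. Read every 2 min for 60 min at 37°C with shaking.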

For assay [2], the system named is Enterococcus faecalis. Kind of assay: Bactericidal activity against Enterococcus faecalis ATCC 29212 with lipid composition of 0% phosphatidylethanolamine, 27% phosphatidylglycerol and 19% cardiolipin by broth microdilution method. Format: functional. A digest of the protocol: (§2)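 Cells were incubated 24 h with incrementally varied ceragenin concentrations, then plated on tryptic soy agar. MBC is the lowest concentration completely eradicating bacteria (detection limit 10 CFU/ml).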
On the technique in general: Dilution methods test growth across graded concentrations, often in twofold steps.

Assay [3] relates to Staphylococcus epidermidis. Put plainly: Induction of cytoplasmic membrane depolarization in Staphylococcus epidermidis ATCC 35984 with lipid composition of 0% phosphatidylethanolamine, 90% phosphatidylglycerol and 1% cardiolipin at MBC by DiS-C2 dye based fluorimetric assay. It is filed as functional. A digest of the protocol:
(§3)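 Overnight TSB cultures (37°C) were washed three times in 250 mM sucrose, 5 mM MgSO4, 10 mM K phosphate, pH 7.0, and diluted to A600 0.085 with 1 μM DiS-C2(5). Dye loaded 7 min at room temperature, then 7 min at 37°C. Ceragenin added with stirring at 37°C; fluorescence (ex 600/em 660 nm) read every 30 s. Depolarization at 330 s is expressed as % of the maximal fluorescence increase at 4× MBC.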

For assay [4], the system named is Staphylococcus aureus. Put plainly: Bactericidal activity against methicillin-resistant Staphylococcus aureus ATCC BAA-41 with lipid composition of 0% phosphatidylethanolamine, 57% phosphatidylglycerol and 19% cardiolipin by broth microdilution method. Format: functional. A digest of the protocol:
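Cells were incubated 24 h with stepwise-varied ceragenin concentrations, then each sample was plated on tryptic soy agar. MBC was taken as the lowest concentration giving complete kill (detection limit 10 CFU/ml).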

In assay [5] the test system is Paenibacillus polymyxa. Put plainly: Induction of cytoplasmic membrane depolarization in Bacillus polymyxa ATCC 21830 with lipid composition of 60% phosphatidylethanolamine, 3% phosphatidylglycerol and 8% cardiolipin at MBC by DiS-C2 dye based fluorimetric assay. It is filed as functional. A digest of the protocol: as §3
Assay [6] deals with Staphylococcus aureus. Kind of assay: Induction of cytoplasmic membrane depolarization in Staphylococcus aureus ATCC BAA-41 with lipid composition of 0% phosphatidylethanolamine, 57% phosphatidylglycerol and 19% cardiolipin at MBC by DiS-C2 dye based fluorimetric assay. Format: functional. A digest of the protocol: as §3
For assay [7], the system named is Enterococcus faecalis. Put plainly: Induction of cytoplasmic membrane depolarization in Enterococcus faecalis ATCC 29212 with lipid composition of 0% phosphatidylethanolamine, 27% phosphatidylglycerol and 19% cardiolipin at MBC by DiS-C2 dye based fluorimetric assay. It is filed as functional. The procedure, abridged: as §3
Assay [8] concerns Escherichia coli. Put plainly: Induction of inner membrane permeabilization of Escherichia coli ML-35p at 100 ug/ml by ONPG hydrolysis based spectrophotometric assay.
Assay [9] relates to Staphylococcus epidermidis. Put plainly: Bactericidal activity against Staphylococcus epidermidis ATCC 35984 with lipid composition of 0% phosphatidylethanolamine, 90% phosphatidylglycerol and 1% cardiolipin by broth microdilution method. It is filed as functional. The procedure, abridged:
as §2

Assay [10] has as its system Staphylococcus aureus. Kind of assay: Bactericidal activity against Staphylococcus aureus ATCC 25923 with lipid composition of 0% phosphatidylethanolamine, 67% phosphatidylglycerol and 19% cardiolipin by broth microdilution method. It is filed as functional. The conditions noted are these: in the assay text read “57% phosphatidylglycerol” for “67% phosphatidylglycerol”. The procedure, abridged: as §2

Assay [11] has as its system Paenibacillus polymyxa. Put plainly: Bactericidal activity against Bacillus polymyxa ATCC 21830 with lipid composition of 60% phosphatidylethanolamine, 3% phosphatidylglycerol and 8% cardiolipin by broth microdilution method. Format: functional. The procedure, abridged: as §2
The subject of assay [12] is Bacillus cereus. Kind of assay: Bactericidal activity against Bacillus cereus ATCC 11778 with lipid composition of 43% phosphatidylethanolamine, 40% phosphatidylglycerol and 17% cardiolipin by broth microdilution method. Format: functional. The procedure, abridged:
as §2

Assay [13] concerns Bacillus cereus. Kind of assay: Induction of cytoplasmic membrane depolarization in Bacillus cereus ATCC 11778 with lipid composition of 43% phosphatidylethanolamine, 40% phosphatidylglycerol and 17% cardiolipin at MBC by DiS-C2 dye based fluorimetric assay. It is filed as functional. A digest of the protocol: as §3
Assay [14] concerns Staphylococcus aureus. Kind of assay: Induction of cytoplasmic membrane depolarization in Staphylococcus aureus ATCC 25923 with lipid composition of 0% phosphatidylethanolamine, 57% phosphatidylglycerol and 19% cardiolipin at MBC by DiS-C2 dye based fluorimetric assay. Format: functional. A digest of the protocol: as §3
The subject of assay [15] is Klebsiella pneumoniae. Kind of assay: Bactericidal activity against Klebsiella pneumoniae ATCC 13883 with lipid composition of 82% phosphatidylethanolamine, 5% phosphatidylglycerol and 6% cardiolipin by broth microdilution method. Format: functional. A digest of the protocol:
(§4)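 MBC by broth microdilution in the Gram-negative depolarization buffer (20 mM glucose, 5 mM HEPES, pH 7.3). Cells were incubated 24 h with incrementally varied ceragenin concentrations and plated on tryptic soy agar. MBC is the lowest concentration completely eradicating bacteria (detection limit 10 CFU/ml).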

Another assay deals with Pseudomonas aeruginosa. Put plainly: Bactericidal activity against Pseudomonas aeruginosa ATCC 27852 with lipid composition of 60% phosphatidylethanolamine, 21% phosphatidylglycerol and 11% cardiolipin by broth microdilution method. It is filed as functional. A digest of the protocol:
as §4

The subject of assay [16] is Escherichia coli. Kind of assay: Induction of inner membrane permeabilization of Escherichia coli ML-35p by ONPG hydrolysis based spectrophotometric assay. Format: functional, organism-based. The procedure, abridged: as §1
Assay [17] relates to Escherichia coli. Put plainly: Bactericidal activity against Escherichia coli ATCC 25922 with lipid composition of […], 15% phosphatidylglycerol and 5% cardiolipin by broth microdilution method. It is filed as functional. The procedure, abridged: as §4
The subject of assay [18] is Klebsiella pneumoniae. Put plainly: Induction of outer membrane permeabilization of Klebsiella pneumoniae ATCC 13883 at MBC by DiS-C2 dye based fluorimetric assay. Format: functional, organism-based. A digest of the protocol:
(§5)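 Overnight TSB cultures (37°C), washed three times in TSB, then suspended in 20 mM glucose/5 mM HEPES, pH 7.3, at A600 0.085 with 1 μM DiS-C2(5). Equilibrated about 60 min at 37°C to a stable baseline. EDTA or ceragenin added; fluorescence (ex 600/em 660 nm) read every 30 s with stirring at 37°C. A fluorescence drop indicates outer-membrane permeabilization and dye uptake.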

The subject of assay [19] is Escherichia coli. Kind of assay: Induction of outer membrane permeabilization of Escherichia coli ATCC 25922 at MBC by DiS-C2 dye based fluorimetric assay. It is filed as functional, organism-based. A digest of the protocol:
as §5

Values after ≈ are worked out from the molar mass of the structure shown. Active and inactive are the calls of the source.

In general, MBC refers to the smallest concentration meeting the test's criterion for killing.

For the molecule `CC[C@H](C)[C@H](NC(=O)CN)C(=O)NCC(=O)N[C@@H](C)C(=O)N[C@H](C(=O)N[C@@H](CC(C)C)C(=O)N[C@@H](CCCCN)C(=O)N[C@H](C(=O)N[C@@H](CC(C)C)C(=O)N[C@H](C(=O)N[C@H](C(=O)NCC(=O)N[C@@H](CC(C)C)C(=O)N1CCC[C@H]1C(=O)N[C@@H](C)C(=O)N[C@@H](CC(C)C)C(=O)N[C@H](C(=O)N[C@@H](CO)C(=O)N[C@@H](Cc1c[nH]c2ccccc12)C(=O)N[C@H](C(=O)N[C@@H](CCCCN)C(=O)N[C@@H](CCCNC(=N)N)C(=O)N[C@@H](CCCCN)C(=O)N[C@@H](CCCNC(=N)N)C(=O)N[C@@H](CCC(N)=O)C(=O)N[C@@H](CCC(N)=O)C(N)=O)[C@@H](C)CC)[C@@H](C)CC)[C@@H](C)O)[C@@H](C)O)C(C)C)C(C)C`, the outcome with Escherichia coli [1] was Active.

Regarding `C[C@H](CCCNCCCNCCCN)[C@H]1CC[C@H]2[C@@H]3[C@H](OCCCN)C[C@@H]4C[C@H](OCCCN)CC[C@]4(C)[C@H]3C[C@H](OCCCN)[C@]12C`, the MBC amounted to 280 µg/mL (≈ 412 µM) in the assay with Enterococcus faecalis [2]; 28 µg/mL (≈ 41.2 µM) against Staphylococcus aureus [4]; 2.5 µg/mL (≈ 3.68 µM) in assay [9]; 49 µg/mL (≈ 72.2 µM) in the assay with Staphylococcus aureus [10]; 2.5 µg/mL (≈ 3.68 µM) with Paenibacillus polymyxa [11]; 7 µg/mL (≈ 10.3 µM) in the assay on Bacillus cereus [12]. Further, the Activity in [3] was 26.3%; in the assay with Paenibacillus polymyxa [5] it was 39.6%; in the assay with Staphylococcus aureus [6] it was 15.3%; with Enterococcus faecalis [7], 77.2%; with Escherichia coli [1], “Dose-dependent effect”; in the assay with Bacillus cereus [13] it was 79.7%. For the same molecule, the Activity in the assay with Staphylococcus aureus [14] was found to be 39.8%. Moreover, in the assay with Escherichia coli [8], the result was inactive.

Consider `CCCCCCCCNCCC[C@@H](C)[C@H]1CC[C@H]2[C@@H]3[C@H](OCCCN)C[C@@H]4C[C@H](OCCCN)CC[C@]4(C)[C@H]3C[C@H](OCCCN)[C@]12C`, for which the MBC is 5.5 µg/mL (≈ 8.12 µM) with Enterococcus faecalis [2]; 2 µg/mL (≈ 2.95 µM) in the assay with Staphylococcus aureus [4]; 1 µg/mL (≈ 1.48 µM) in assay [9]; 2.5 µg/mL (≈ 3.69 µM) in the assay on Staphylococcus aureus [10]; 2.5 µg/mL (≈ 3.69 µM) in the assay with Klebsiella pneumoniae [15]; 3.5 µg/mL (≈ 5.17 µM) with Pseudomonas aeruginosa. Also, the minimum bactericidal concentration (MBC) came to 2.5 µg/mL (≈ 3.69 µM) against Paenibacillus polymyxa [11], 1.5 µg/mL (≈ 2.22 µM) with Escherichia coli [17] and 1 µg/mL (≈ 1.48 µM) in the assay with Bacillus cereus [12]. Besides, the Activity was 25% in assay [3]; 88.4% in the assay on Paenibacillus polymyxa [5]; 45.8% with Staphylococcus aureus [6]; 74% in the assay on Enterococcus faecalis [7]; “Dose-dependent effect” in the assay with Escherichia coli [1]; 86.7% with Bacillus cereus [13]. In the assay with Staphylococcus aureus [14], the Activity is listed as 41.5%. The result in the assay on Escherichia coli [16] was Active.

In the case of `C[C@H](CCCO)[C@H]1CC[C@H]2[C@@H]3[C@H](OCCCN)C[C@@H]4C[C@H](OCCCN)CC[C@]4(C)[C@H]3C[C@H](OCCCN)[C@]12C`, the result with Klebsiella pneumoniae [18] and with Escherichia coli [19] was Active. The MBC worked out at 50 µg/mL (≈ 88.4 µM) with Enterococcus faecalis [2]; 19 µg/mL (≈ 33.6 µM) in the assay with Staphylococcus aureus [4]; 12 µg/mL (≈ 21.2 µM) in [9]; 35 µg/mL (≈ 61.9 µM) against Staphylococcus aureus [10]; 12.5 µg/mL (≈ 22.1 µM) against Klebsiella pneumoniae [15]; 12 µg/mL (≈ 21.2 µM) against Pseudomonas aeruginosa. The results for the MBC against Paenibacillus polymyxa [11], with Escherichia coli [17] and in the assay on Bacillus cereus [12] were 15 µg/mL (≈ 26.5 µM), 10 µg/mL (≈ 17.7 µM) and 7 µg/mL (≈ 12.4 µM), respectively. Moreover, the Activity in [3] was 60.1%; in the assay with Paenibacillus polymyxa [5], 96.6%; with Staphylococcus aureus [6] it was 39%; in the assay with Enterococcus faecalis [7], 80.6%; with Escherichia coli [1], “Dose-dependent effect”; in the assay on Bacillus cereus [13], 84.7%. In the assay with Staphylococcus aureus [14], this molecule came in with an Activity of 82.8%. Besides, the outcome in the assay with Escherichia coli [8] was inactive.

The values above are taken from ChEMBL document CHEMBL1671715, “Depolarization, bacterial membrane composition, and the antimicrobial action of ceragenins” (2010).
